According to ChEMBL document CHEMBL4680134, “Structural optimization of natural product nordihydroguaretic acid to discover novel analogues as AcrB inhibitors” (Eur J Med Chem, 2020):
The source made the active and inactive calls. No cut-off for these calls is given here.

Assays:
[1] = molecular target: T1, Multidrug efflux pump subunit AcrB (Escherichia coli (strain K12)) (UniProt P31224); assay: Inhibition of AcrB in Escherichia coli BW25113 assessed as potentiation of chloramphenicol induced antibacterial activity by measuring chloramphenicol MIC at 256 ug/ml measured after 18 hrs by checkerboard titration method (reference value: 8 ug/ml); details: dose 256.0 µg/ml
T1 sequence (whole entry): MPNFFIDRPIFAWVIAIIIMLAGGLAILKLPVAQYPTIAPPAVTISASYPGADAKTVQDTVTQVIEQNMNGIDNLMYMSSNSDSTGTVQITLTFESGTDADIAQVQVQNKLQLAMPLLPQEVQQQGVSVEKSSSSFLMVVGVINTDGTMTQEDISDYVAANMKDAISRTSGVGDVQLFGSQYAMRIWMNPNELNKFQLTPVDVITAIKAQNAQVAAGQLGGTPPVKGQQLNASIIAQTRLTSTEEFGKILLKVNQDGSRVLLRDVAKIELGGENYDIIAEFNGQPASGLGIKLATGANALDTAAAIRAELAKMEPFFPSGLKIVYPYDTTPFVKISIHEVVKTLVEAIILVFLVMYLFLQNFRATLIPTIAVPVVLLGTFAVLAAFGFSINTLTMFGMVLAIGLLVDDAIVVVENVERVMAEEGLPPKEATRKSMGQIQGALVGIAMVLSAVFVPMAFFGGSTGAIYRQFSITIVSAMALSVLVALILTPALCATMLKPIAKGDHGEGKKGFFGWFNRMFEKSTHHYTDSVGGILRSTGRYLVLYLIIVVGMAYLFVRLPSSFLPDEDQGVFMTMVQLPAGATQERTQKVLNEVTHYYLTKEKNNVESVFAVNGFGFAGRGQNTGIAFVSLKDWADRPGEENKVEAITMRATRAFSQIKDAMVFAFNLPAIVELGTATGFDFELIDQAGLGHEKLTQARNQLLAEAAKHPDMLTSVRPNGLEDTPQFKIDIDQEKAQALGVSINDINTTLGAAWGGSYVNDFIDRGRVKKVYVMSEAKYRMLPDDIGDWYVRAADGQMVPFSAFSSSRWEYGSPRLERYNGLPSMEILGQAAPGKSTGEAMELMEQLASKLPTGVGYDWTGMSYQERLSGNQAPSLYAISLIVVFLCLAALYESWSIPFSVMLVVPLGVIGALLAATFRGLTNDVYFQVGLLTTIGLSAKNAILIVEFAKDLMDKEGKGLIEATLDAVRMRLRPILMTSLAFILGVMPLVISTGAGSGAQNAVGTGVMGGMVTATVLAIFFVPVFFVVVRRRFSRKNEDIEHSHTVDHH

[2] = molecular target: T1, Multidrug efflux pump subunit AcrB (Escherichia coli (strain K12)); assay: Inhibition of AcrB in Escherichia coli BW25113 assessed as potentiation of erythromycin induced antibacterial activity by measuring erythromycin MIC at 32 ug/ml measured after 18 hrs by checkerboard titration method (reference value: 64 ug/ml); details: dose 32.0 µg/ml
[3] = molecular target: T1, Multidrug efflux pump subunit AcrB (Escherichia coli (strain K12)); assay: Inhibition of AcrB in Escherichia coli BW25113 assessed as potentiation of erythromycin induced antibacterial activity by measuring erythromycin MIC at 64 ug/ml measured after 18 hrs by checkerboard titration method (reference value: 64 ug/ml); details: dose 64.0 µg/ml
[4] = molecular target: T1, Multidrug efflux pump subunit AcrB (Escherichia coli (strain K12)); assay: Inhibition of AcrB in Escherichia coli BW25113 assessed as potentiation of tetraphenylphosphonium induced antibacterial activity by measuring tetraphenylphosphonium MIC at 16 ug/ml measured after 18 hrs by checkerboard titration method (reference value: 1024 ug/ml); details: dose 16.0 µg/ml
[5] = molecular target: T1, Multidrug efflux pump subunit AcrB (Escherichia coli (strain K12)); assay: Inhibition of AcrB in Escherichia coli BW25113 assessed as potentiation of tetraphenylphosphonium induced antibacterial activity by measuring tetraphenylphosphonium MIC at 256 ug/ml measured after 18 hrs by checkerboard titration method (reference value: 1024 ug/ml); details: dose 256.0 µg/ml
[6] = molecular target: T1, Multidrug efflux pump subunit AcrB (Escherichia coli (strain K12)); assay: Inhibition of AcrB in Escherichia coli BW25113 assessed as potentiation of rifampicin induced antibacterial activity by measuring rifampicin MIC at 16 ug/ml measured after 18 hrs by checkerboard titration method (reference value: 16 ug/ml); details: dose 16.0 µg/ml
[7] = molecular target: T1, Multidrug efflux pump subunit AcrB (Escherichia coli (strain K12)); assay: Inhibition of AcrB in Escherichia coli BW25113 assessed as potentiation of rifampicin induced antibacterial activity by measuring rifampicin MIC at 128 ug/ml measured after 18 hrs by checkerboard titration method (reference value: 16 ug/ml); details: dose 128.0 µg/ml
[8] = molecular target: T1, Multidrug efflux pump subunit AcrB (Escherichia coli (strain K12)); assay: Inhibition of AcrB in Escherichia coli BW25113 assessed as reduction in glucose-induced nile red efflux at 50 to 100 uM preincubated for 15 mins followed by nile red addition and incubated for 3 hrs in shaker in presence of CCCP by fluorimetric analysis; details: dose 50-100 µM, time 195.0 min
Summary of the method: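 Whole-cell efflux: wild-type and ΔAcrB cells preloaded with Nile Red, with or without compound, before fluorescence readings. Efflux triggered at 100 s with 0.2% glucose and followed by fluorometry. The ΔAcrB strain marks maximal accumulation. Triplicate experiments with different cell batches.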

Cell membrane = assay: Induction of outer membrane permeabilization in wild type Escherichia coli BW25113 assessed as increase in nitrocefin hydrolysis at 128 ug/ml by spectrophotometry analysis; details: dose 128 µg/ml
Summary of the method: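 Outer-membrane permeability: intact E. coli treated with 10 µM CCCP to block nitrocefin efflux, then exposed to compound. Nitrocefin hydrolysis by periplasmic β-lactamase followed as increasing absorbance at 490 nm over time. Polymyxin B as permeabilizer control, untreated cells as baseline. Duplicate experiments on different days.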

[9] = molecular target: T1, Multidrug efflux pump subunit AcrB (Escherichia coli (strain K12)); assay: Inhibition of AcrB in Escherichia coli BW25113 assessed as potentiation of chloramphenicol induced antibacterial activity by measuring chloramphenicol MIC at 8 ug/ml measured after 18 hrs by checkerboard titration method (reference value: 8 ug/ml); details: dose 8.0 µg/ml
[10] = molecular target: T1, Multidrug efflux pump subunit AcrB (Escherichia coli (strain K12)); assay: Inhibition of AcrB in Escherichia coli BW25113 assessed as potentiation of erythromycin induced antibacterial activity by measuring erythromycin MIC at 8 ug/ml measured after 18 hrs by checkerboard titration method (reference value: 64 ug/ml); details: dose 8.0 µg/ml
[11] = molecular target: T1, Multidrug efflux pump subunit AcrB (Escherichia coli (strain K12)); assay: Inhibition of AcrB in Escherichia coli BW25113 assessed as potentiation of tetraphenylphosphonium induced antibacterial activity by measuring tetraphenylphosphonium MIC at 8 ug/ml measured after 18 hrs by checkerboard titration method (reference value: 1024 ug/ml); details: dose 8.0 µg/ml
[12] = molecular target: T1, Multidrug efflux pump subunit AcrB (Escherichia coli (strain K12)); assay: Inhibition of AcrB in Escherichia coli BW25113 assessed as potentiation of rifampicin induced antibacterial activity by measuring rifampicin MIC at 8 ug/ml measured after 18 hrs by checkerboard titration method (reference value: 16 ug/ml); details: dose 8.0 µg/ml
[13] = molecular target: T1, Multidrug efflux pump subunit AcrB (Escherichia coli (strain K12)); assay: Inhibition of AcrB in Escherichia coli BW25113 assessed as reduction in glucose-induced nile red efflux at 500 uM preincubated for 15 mins followed by nile red addition and incubated for 3 hrs in shaker in presence of CCCP by fluorimetric analysis; details: time 195.0 min
Summary of the method: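 Wild-type E. coli cells with active AcrB were preloaded with Nile Red, with or without compound, before fluorescence recording began. At 100 sec, 0.2% glucose was added to re-energize the cells and trigger efflux, which was followed by fluorometry. An acrB-deleted isogenic strain served as the maximum-accumulation (no-efflux) reference. Triplicate experiments used different cell batches.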

Row | SMILES | MIC [1] [mg/L] | MIC [2] [mg/L] | MIC [3] [mg/L] | MIC [4] [mg/L] | MIC [5] [mg/L] | MIC [6] [mg/L] | MIC [7] [mg/L] | inhibition [8] | Activity (Cell membrane) | MIC [9] [mg/L] | MIC [10] [mg/L] | MIC [11] [mg/L] | MIC [12] [mg/L] | inhibition [13]
1 | Oc1ccc(CCCCc2ccc(Cl)cc2)cc1O | 16 | 64 | 64 | 1020 | 512 | 16 | 16 | Active | Toxic | – | – | – | – | –
2 | C[C@H](Cc1ccc(O)c(O)c1)[C@@H](C)Cc1ccc(O)c(O)c1 [MASOPROCOL] | 2 | 64 | 64 | – | 64 | – | 16 | Active | – | – | – | – | – | –
3 | Oc1ccc(CCCCc2ccc(Br)cc2)cc1O | 8 | 64 | 64 | 1020 | 512 | 16 | 16 | Active | Toxic | – | – | – | – | –
4 | Oc1ccc(CCCCCCc2ccc(O)c(O)c2)cc1O | 8 | 64 | 64 | – | 512 | 16 | 16 | Active | Non-Toxic | – | – | – | – | –
5 | Oc1ccc(CCCCCCCc2ccc(O)c(O)c2)cc1O | 8 | 64 | 64 | 1020 | 512 | 16 | 16 | – | Non-Toxic | – | – | – | – | –
6 | O=C(NCCc1ccc(O)c(O)c1)c1ccc(O)c(O)c1 | – | 32 | 32 | 1020 | – | 16 | 16 | – | – | 8 | 64 | 1020 | 16 | –
7 | Oc1ccc(CCCCc2cc(O)c(O)c(O)c2)cc1O | 1 | 64 | 32 | 512 | 256 | 16 | 16 | – | – | – | – | – | – | Active
8 | O=C(NCCc1ccc(O)c(O)c1)c1ccc(Br)cc1 | – | 64 | 64 | 1020 | – | 16 | 16 | – | – | 8 | 64 | 1020 | 16 | –
9 | Oc1ccc(CCCCc2ccc(O)c(O)c2)cc1O | 4 | 64 | 64 | 1020 | 512 | 16 | 16 | – | – | – | – | – | – | –
10 | Nc1cc(N)cc(C(=O)NCCc2ccc(O)c(O)c2)c1 | – | 32 | 32 | 512 | – | 16 | 16 | – | Non-Toxic | 8 | 64 | 512 | 16 | –
11 | Oc1ccc(CCCCc2cc3cccc4ccc5cccc2c5c43)cc1O | 4 | 64 | 32 | 512 | 256 | 16 | 16 | Active | Non-Toxic | – | – | – | – | –
12 | O=C(NCCc1ccc(O)c(O)c1)c1ccc(C(F)(F)F)cc1 | – | 64 | 64 | 1020 | – | 16 | 16 | – | – | 8 | 64 | 1020 | 16 | –
13 | Oc1ccc(CCCCCc2ccc(O)c(O)c2)cc1O | 8 | 64 | 64 | 1020 | 32 | 16 | 16 | – | Non-Toxic | – | – | – | – | –
14 | O=C(NCCc1ccc(O)c(O)c1)c1ccccc1O | – | 64 | 64 | 1020 | – | 16 | 16 | – | – | 8 | 64 | 1020 | 16 | –
15 | Cc1ccc(C(=O)NCCc2ccc(O)c(O)c2)cc1 | – | 16 | – | 1020 | – | 16 | 16 | Active | Non-Toxic | 8 | 64 | 1020 | 16 | –
